Assay results taken from ChEMBL document CHEMBL1125497, “Synthesis and anticonvulsant activity of enaminones” (J Med Chem, 1992).

Legend:
[1] = Antiepileptic activity in male CF1 mice 0.5 hr after oral administration measured in maximum electroshock seizure(MES) test at a dose of 10 mg/kg (no. of animals treated /protected); activity value is 4/4; type: functional, Mus musculus
[2] = Antiepileptic activity in male CF1 mice 2.00 hours after oral administration measured in neurological toxicity (Tox) test at a dose of 6 mg/kg (no. of animals treated /protected); activity value is 0/4; type: functional, Mus musculus
[3] = Antiepileptic activity in male CF1 mice 30 min after administration measured in neurological toxicity (Tox) test at a dose of 300 mg/kg (no. of animals treated /protected); activity value is 4/4; type: functional, Mus musculus
[4] = Antiepileptic activity in male CF1 mice 1 hr after oral administration measured in neurological toxicity (Tox) test at a dose of 10 mg/kg (no. of animals treated /protected); activity value is 0/4; type: functional, Mus musculus
Rattus norvegicus [5] = experiment: Per oral dose (20 mg/Kg) reducing rat corneal kindling 0.5 hr after administration.; type: functional
Summary of the method: (§1)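 Sprague-Dawley rats (85–95 g initial) were kindled with 4 s, 8 mA corneal stimulations (butacaine anesthesia) to 10 consecutive stage 5 seizures. After a vehicle shock and a 2-day shock-free period, test drug was given ip or po and a single shock applied at time of peak effect. Seizures were scored on a modified Racine 0–5 scale. ED50 is the dose reducing severity by 50% (Litchfield–Wilcoxon).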

[6] = Antiepileptic activity in male CF1 mice 4 hr after oral administration measured in neurological toxicity (Tox) test at a dose of 10 mg/kg (no. of animals treated /protected); activity value is 0/4; type: functional, Mus musculus
Rattus norvegicus [7] = experiment: Average seizure score for the rat cornea 0.5 hr after peroral administration of 20 mg/kg of compound; type: functional; settings: route oral; summary of the method: as §1
[8] = Antiepileptic activity in male CF1 mice 4 hr after oral administration measured in maximum electroshock seizure(MES) test at a dose of 10 mg/kg (no. of animals treated /protected); activity value is 3/4; type: functional, Mus musculus
[9] = Antiepileptic activity in male CF1 mice 0.5 hr after oral administration measured in maximum electroshock seizure(MES) test at a dose of 6 mg/kg (no. of animals treated /protected); activity value is 3/4; type: functional, Mus musculus
[10] = Dose producing neurotoxic effects in 50% of the CF1 mice after intraperitoneal administration.; type: functional; settings: Mus musculus, ip; read-out: ED50 (the source's name)
Summary of the method: (§2)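 Phase II quantification in CF1 male mice (ca. 24–34 g), dosing ip or po in 0.5% methylcellulose suspension. ED50 is protection from tonic hind limb extension in MES. TD50 is rotorod neurotoxicity. Both were read at time of peak effect and derived by Litchfield–Wilcoxon with 95% confidence limits.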

[11] = Antiepileptic activity in male CF1 mice 1 hr after oral administration measured in maximum electroshock seizure(MES) test at a dose of 6 mg/kg (no. of animals treated /protected); activity value is 1/4; type: functional, Mus musculus
[12] = Antiepileptic activity in male CF1 mice 4 hr after administration measured in neurological toxicity (Tox) test at a dose of 100 mg/kg (no. of animals treated /protected); activity value is 0/4; type: functional, Mus musculus
[13] = Antiepileptic activity in male CF1 mice 2 hr after oral administration measured in neurological toxicity (Tox) test at a dose of 10 mg/kg (no. of animals treated /protected); activity value is 0/4; type: functional, Mus musculus
[14] = Antiepileptic activity in male CF1 mice 4 hr after oral administration measured in neurological toxicity (Tox) test at a dose of 50 mg/kg (no. of animals treated /protected); activity value is 0/4; type: functional, Mus musculus
[15] = Protective index was measured as TD50/MES ED50 in mice on ip administration; type: ADME, organism-based; settings: mouse, in vivo, read-out: PI
Summary of the method: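 Male CF1 mice (ca. 24–34 g), compound given ip as 0.5% methylcellulose suspension. MES ED50 = dose protecting 50% from tonic hind limb extension; TD50 = median neurotoxic dose by rotorod; both at time of peak effect, with confidence limits by Litchfield and Wilcoxon. PI = TD50/MES ED50.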

[16] = Antiepileptic activity in male CF1 mice 30 min after administration measured in neurological toxicity (Tox) test at a dose of 300 mg/kg (no. of animals treated /protected); activity value is 3/4; type: functional, Mus musculus
Rattus norvegicus [17] = experiment: Per oral dose (60 mg/Kg) reducing rat corneal kindling 0.5 hr after administration.; type: functional; summary of the method: as §1
[18] = Protective index was measured as TD50/ED50 in rat on oral administration; type: ADME, organism-based; settings: in vivo, read-out: PI
Rattus norvegicus [19] = experiment: Average seizure score for the rat cornea 0.5 hr after peroral administration of 75 mg/kg of compound; type: functional; settings: route oral; summary of the method: as §1
[20] = Antiepileptic activity in male CF1 mice 1 hr after oral administration measured in neurological toxicity (Tox) test at a dose of 50 mg/kg (no. of animals treated /protected); activity value is 0/4; type: functional, Mus musculus
[21] = Dose showing neurotoxicity in 50% of the at the time of peak neurotoxic effect in CF1 MICE after po administration.; type: toxicity, organism-based; settings: CF1, mouse, in vivo; summary of the method: as §2
Rattus norvegicus [22] = experiment: Average seizure score for the rat cornea 0.5 hr after peroral administration of 60 mg/kg of compound; type: functional; settings: route oral; summary of the method: as §1
[23] = Antiepileptic activity in male CF1 mice 30 min after administration measured in maximum electroshock seizure(MES) test at a dose of 100 mg/kg (no. of animals treated /protected); activity value is 2/3; type: functional, Mus musculus
[24] = Antiepileptic activity in male CF1 mice 2 hr after oral administration measured in neurological toxicity (Tox) test at a dose of 50 mg/kg (no. of animals treated /protected); activity value is 0/4; type: functional, Mus musculus
[25] = Antiepileptic activity in male CF1 mice 0.5 hr after oral administration measured in neurological toxicity (Tox) test at a dose of 50 mg/kg (no. of animals treated /protected); activity value is 0/4; type: functional, Mus musculus
[26] = Antiepileptic activity in male CF1 mice 1 hr after oral administration measured in maximum electroshock seizure(MES) test at a dose of 50 mg/kg; activity value is 3/4; type: functional, Mus musculus
[27] = Antiepileptic activity in male CF1 mice 0.25 hr after oral administration measured in neurological toxicity (Tox) test at a dose of 50 mg/kg (no. of animals treated /protected); activity value is 0/4; type: functional, Mus musculus
[28] = Dose protecting 50% of the mice from tonic hind limb extension at the time of peak convulsant effect after po administration.; type: functional; settings: Mus musculus, Hindlimb; summary of the method: as §2
[29] = Antiepileptic activity in male CF1 mice 4 hr after administration measured in neurological toxicity (Tox) test at a dose of 100 mg/kg; activity value is 0/4; type: functional, Mus musculus
[30] = Antiepileptic activity in male CF1 mice 2 hr after oral administration measured in maximum electroshock seizure(MES) test at a dose of 50 mg/kg (no. of animals treated /protected); activity value is 2/4; type: functional, Mus musculus
[31] = Dose protecting 50% of the mice from tonic hind limb extension at the time of […] after ip administration.; type: functional; settings: Mus musculus, Hindlimb; summary of the method: as §2

`COC(=O)C1C(=O)C=C(Nc2ccc(Cl)cc2)CC1C` (stereo unspecified) showed an Activity [1] of 4, an Activity [2] of 0 and an Activity [3] of 4. The Activity [4] was 0, the Reduction (Rattus norvegicus [5]) was 40% and the Activity [6] was 0. The Average seizure score (Rattus norvegicus [7]) was 3, the Activity [8] was 3 and the Activity [9] was 3. It also gave a TD50 [10] of 255 mg/kg, an Activity [11] of 1 and an Activity [12] of 0. The Activity [13] was 0.

Work on `COC(=O)C1C(=O)C=C(NCc2ccccc2)CC1C` (stereo unspecified) yielded an Activity [14] of 0, a selectivity ratio [15] greater than 11.9 and an Activity [16] of 3. For the same compound, the Reduction (Rattus norvegicus [17]) was 40%, the selectivity ratio [18] was 18.7 and the Average seizure score (Rattus norvegicus [19]) was 2.6. It also gave an Activity [20] of 0, a TD50 [21] greater than 500 mg/kg and an Average seizure score (Rattus norvegicus [22]) of 3. The Activity [23] was 2, the Activity [24] was 0 and the Activity [25] was 0. For the same compound, the Activity [26] was 3, the Activity [27] was 0 and the ED50 [28] was 162 mg/kg. For the same compound, the Activity [29] was 0, the Activity [30] was 2 and the ED50 [31] was 42 mg/kg.
